Test results as given in ChEMBL document CHEMBL5303300, “EUbOPEN Chemogenomics Library - Multiplex” (2023).
Several values for one entry are separate records, joined by “and”; a condition that tells them apart may be missing. Equal values may be shown once.

Tests used:
Type in all cases: toxicity, cell-based
[1] = system: Fibroblast; assay: Multiplex assay against human fibroblast; settings: number of replicates 2
Outline: (§1)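 Imaging took place on a CQ1 microscope at 37°C and 5% CO2 once compound had been added to live cells stained at seeding with Hoechst33342, BioTracker Green Microtubule Cytoskeleton Dye, MitoTracker Red and Annexin V Alexa Fluor 680. CellPathfinder machine-learning gating classed cells as Hoechst high-intensity objects or normal cells, classed normal cells as having healthy, pyknosed or fragmented nuclei, and classed pyknosed cells as mitotic or apoptotic. Tubulin, mitochondrial-mass and membrane-permeability phenotypes are per cents of the healthy-nucleus cells.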

[2] = system: HEK-293T; assay: Multiplex assay against HEK293T; settings: human, number of replicates 2; outline: as §1
[3] = system: U2OS; assay: Multiplex assay against U2OS; settings: human, number of replicates 2; outline: as §1
[4] = 12 h, 1 µM, compound concentration 1 uM
[5] = 12 h, 10 µM, compound concentration 10 uM
[6] = 24 h, 1 µM, compound concentration 1 uM
[7] = 24 h, 10 µM, compound concentration 10 uM
[8] = 48 h, 1 µM, compound concentration 1 uM
[9] = 48 h, 10 µM, compound concentration 10 uM

COc1ncc(-c2cc(-c3ncc(CN4C[C@@H](C)O[C@@H](C)C4)o3)c3cn[nH]c3c2)cc1NS(C)(=O)=O
Population Apoptotic (%) [1, 4]: 48% | Population Fragmented Nuclei (%) [1, 4]: 7% and 8% | Population Healthy Nuclei (%) [1, 4]: 77% and 70% | Population Hoechst High Intensity Objects (%) [1, 4]: 0% | Population Membrane Permeable-Phenotype (%) [1, 4]: 5% and 10% | Population Mitochondria Different-Phenotype (%) [1, 4]: 0% | Population Mitotic Cells (%) [1, 4]: 51% | Population Normal (%) [1, 4]: 100% | Population Pyknosed Nuclei (%) [1, 4]: 14% and 21% | Population Tubulin-Different-Phenotype (%) [1, 4]: 13% and 11% | Total Cell Count [1, 4]: 228 and 199 | Population Apoptotic (%) [1, 5]: 30% and 51% | Population Fragmented Nuclei (%) [1, 5]: 4% and 11% | Population Healthy Nuclei (%) [1, 5]: 59% and 66% | Population Hoechst High Intensity Objects (%) [1, 5]: 0% | Population Membrane Permeable-Phenotype (%) [1, 5]: 10% and 9% | Population Mitochondria Different-Phenotype (%) [1, 5]: 3% and 5% | Population Mitotic Cells (%) [1, 5]: 69% and 48% | Population Normal (%) [1, 5]: 100% | Population Pyknosed Nuclei (%) [1, 5]: 35% and 22% | Population Tubulin-Different-Phenotype (%) [1, 5]: 40% and 37% | Total Cell Count [1, 5]: 129 and 148 | Population Apoptotic (%) [1, 6]: 51% and 60% | Population Fragmented Nuclei (%) [1, 6]: 6% and 9% | Population Healthy Nuclei (%) [1, 6]: 79% and 67% | Population Hoechst High Intensity Objects (%) [1, 6]: 0% | Population Membrane Permeable-Phenotype (%) [1, 6]: 5% and 11% | Population Mitochondria Different-Phenotype (%) [1, 6]: 0% | Population Mitotic Cells (%) [1, 6]: 48% and 39% | Population Normal (%) [1, 6]: 100% and 99% | Population Pyknosed Nuclei (%) [1, 6]: 13% and 23% | Population Tubulin-Different-Phenotype (%) [1, 6]: 9% and 13% | Total Cell Count [1, 6]: 224 and 204 | Population Apoptotic (%) [1, 7]: 55% and 66% | Population Fragmented Nuclei (%) [1, 7]: 6% and 11% | Population Healthy Nuclei (%) [1, 7]: 62% and 71% | Population Hoechst High Intensity Objects (%) [1, 7]: 0% | Population Membrane Permeable-Phenotype (%) [1, 7]: 0% and 6% | Population Mitochondria Different-Phenotype (%) [1, 7]: 3% and 4% | Population Mitotic Cells (%) [1, 7]: 45% and 33% | Population Normal (%) [1, 7]: 100% | Population Pyknosed Nuclei (%) [1, 7]: 31% and 17% | Population Tubulin-Different-Phenotype (%) [1, 7]: 30% and 25% | Total Cell Count [1, 7]: 128 and 157 | Population Apoptotic (%) [1, 8]: 69% and 60% | Population Fragmented Nuclei (%) [1, 8]: 12% and 10% | Population Healthy Nuclei (%) [1, 8]: 77% and 74% | Population Hoechst High Intensity Objects (%) [1, 8]: 0% | Population Membrane Permeable-Phenotype (%) [1, 8]: 2% and 7% | Population Mitochondria Different-Phenotype (%) [1, 8]: 0% | Population Mitotic Cells (%) [1, 8]: 30% and 40% | Population Normal (%) [1, 8]: 100% and 99% | Population Pyknosed Nuclei (%) [1, 8]: 9% and 14% | Population Tubulin-Different-Phenotype (%) [1, 8]: 4% and 11% | Total Cell Count [1, 8]: 235 and 206 | Population Apoptotic (%) [1, 9]: 70% and 78% | Population Fragmented Nuclei (%) [1, 9]: 5% and 13% | Population Healthy Nuclei (%) [1, 9]: 64% and 67% | Population Hoechst High Intensity Objects (%) [1, 9]: 0% | Population Membrane Permeable-Phenotype (%) [1, 9]: 4% and 5% | Population Mitochondria Different-Phenotype (%) [1, 9]: 4% and 1% | Population Mitotic Cells (%) [1, 9]: 30% and 21% | Population Normal (%) [1, 9]: 100% and 99% | Population Pyknosed Nuclei (%) [1, 9]: 29% and 19% | Population Tubulin-Different-Phenotype (%) [1, 9]: 39% and 28% | Total Cell Count [1, 9]: 134 and 167 | Population Apoptotic (%) [2, 4]: 48% and 56% | Population Fragmented Nuclei (%) [2, 4]: 3% and 2% | Population Healthy Nuclei (%) [2, 4]: 86% and 81% | Population Hoechst High Intensity Objects (%) [2, 4]: 10% | Population Membrane Permeable-Phenotype (%) [2, 4]: 4% and 1% | Population Mitochondria Different-Phenotype (%) [2, 4]: 17% and 26% | Population Mitotic Cells (%) [2, 4]: 51% and 43% | Population Normal (%) [2, 4]: 89% | Population Pyknosed Nuclei (%) [2, 4]: 10% and 15% | Population Tubulin-Different-Phenotype (%) [2, 4]: 65% and 71% | Total Cell Count [2, 4]: 695 and 654 | Population Apoptotic (%) [2, 5]: 46% and 58% | Population Fragmented Nuclei (%) [2, 5]: 2% and 3% | Population Healthy Nuclei (%) [2, 5]: 75% and 82% | Population Hoechst High Intensity Objects (%) [2, 5]: 9% | Population Membrane Permeable-Phenotype (%) [2, 5]: 0% and 1% | Population Mitochondria Different-Phenotype (%) [2, 5]: 54% and 51% | Population Mitotic Cells (%) [2, 5]: 53% and 41% | Population Normal (%) [2, 5]: 90% | Population Pyknosed Nuclei (%) [2, 5]: 22% and 14% | Population Tubulin-Different-Phenotype (%) [2, 5]: 88% and 87% | Total Cell Count [2, 5]: 336 and 358 | Population Apoptotic (%) [2, 6]: 40% and 54% | Population Fragmented Nuclei (%) [2, 6]: 7% and 5% | Population Healthy Nuclei (%) [2, 6]: 86% and 83% | Population Hoechst High Intensity Objects (%) [2, 6]: 12% and 10% | Population Membrane Permeable-Phenotype (%) [2, 6]: 2% and 1% | Population Mitochondria Different-Phenotype (%) [2, 6]: 4% and 10% | Population Mitotic Cells (%) [2, 6]: 59% and 45% | Population Normal (%) [2, 6]: 87% and 89% | Population Pyknosed Nuclei (%) [2, 6]: 6% and 10% | Population Tubulin-Different-Phenotype (%) [2, 6]: 37% and 44% | Total Cell Count [2, 6]: 1173 and 987 | Population Apoptotic (%) [2, 7]: 46% and 45% | Population Fragmented Nuclei (%) [2, 7]: 4% | Population Healthy Nuclei (%) [2, 7]: 82% and 76% | Population Hoechst High Intensity Objects (%) [2, 7]: 9% and 10% | Population Membrane Permeable-Phenotype (%) [2, 7]: 1% | Population Mitochondria Different-Phenotype (%) [2, 7]: 41% and 44% | Population Mitotic Cells (%) [2, 7]: 53% and 54% | Population Normal (%) [2, 7]: 90% and 89% | Population Pyknosed Nuclei (%) [2, 7]: 13% and 19% | Population Tubulin-Different-Phenotype (%) [2, 7]: 79% and 86% | Total Cell Count [2, 7]: 379 and 373 | Population Apoptotic (%) [2, 8]: 13% and 26% | Population Fragmented Nuclei (%) [2, 8]: 15% and 9% | Population Healthy Nuclei (%) [2, 8]: 81% and 85% | Population Hoechst High Intensity Objects (%) [2, 8]: 11% | Population Membrane Permeable-Phenotype (%) [2, 8]: 7% and 2% | Population Mitochondria Different-Phenotype (%) [2, 8]: 0% and 2% | Population Mitotic Cells (%) [2, 8]: 86% and 73% | Population Normal (%) [2, 8]: 88% | Population Pyknosed Nuclei (%) [2, 8]: 2% and 4% | Population Tubulin-Different-Phenotype (%) [2, 8]: 22% and 30% | Total Cell Count [2, 8]: 2777 and 1879 | Population Apoptotic (%) [2, 9]: 55% and 40% | Population Fragmented Nuclei (%) [2, 9]: 6% and 4% | Population Healthy Nuclei (%) [2, 9]: 87% and 83% | Population Hoechst High Intensity Objects (%) [2, 9]: 13% and 9% | Population Membrane Permeable-Phenotype (%) [2, 9]: 2% and 3% | Population Mitochondria Different-Phenotype (%) [2, 9]: 18% and 21% | Population Mitotic Cells (%) [2, 9]: 44% and 59% | Population Normal (%) [2, 9]: 86% and 90% | Population Pyknosed Nuclei (%) [2, 9]: 6% and 11% | Population Tubulin-Different-Phenotype (%) [2, 9]: 74% and 82% | Total Cell Count [2, 9]: 527 and 510 | Population Apoptotic (%) [3, 4]: 66% and 57% | Population Fragmented Nuclei (%) [3, 4]: 3% and 13% | Population Healthy Nuclei (%) [3, 4]: 85% and 69% | Population Hoechst High Intensity Objects (%) [3, 4]: 0% | Population Membrane Permeable-Phenotype (%) [3, 4]: 1% and 0% | Population Mitochondria Different-Phenotype (%) [3, 4]: 0% | Population Mitotic Cells (%) [3, 4]: 33% and 42% | Population Normal (%) [3, 4]: 99% and 100% | Population Pyknosed Nuclei (%) [3, 4]: 11% and 16% | Population Tubulin-Different-Phenotype (%) [3, 4]: 84% and 43% | Population Apoptotic (%) [3, 5]: 50% and 64% | Population Healthy Nuclei (%) [3, 5]: 68% and 77% | Population Hoechst High Intensity Objects (%) [3, 5]: 0% | Population Membrane Permeable-Phenotype (%) [3, 5]: 12% and 10% | Population Mitochondria Different-Phenotype (%) [3, 5]: 0% and 5% | Population Mitotic Cells (%) [3, 5]: 50% and 35% | Population Normal (%) [3, 5]: 100% and 99% | Population Pyknosed Nuclei (%) [3, 5]: 10% and 18% | Population Tubulin-Different-Phenotype (%) [3, 5]: 48% and 45% | Population Apoptotic (%) [3, 6]: 65% and 87% | Population Fragmented Nuclei (%) [3, 6]: 1% and 9% | Population Healthy Nuclei (%) [3, 6]: 87% and 75% | Population Hoechst High Intensity Objects (%) [3, 6]: 0% | Population Membrane Permeable-Phenotype (%) [3, 6]: 1% and 0% | Population Mitochondria Different-Phenotype (%) [3, 6]: 0% | Population Mitotic Cells (%) [3, 6]: 34% and 12% | Population Normal (%) [3, 6]: 99% and 100% | Population Pyknosed Nuclei (%) [3, 6]: 10% and 15% | Population Tubulin-Different-Phenotype (%) [3, 6]: 82% and 47% | Population Apoptotic (%) [3, 7]: 64% and 74% | Population Healthy Nuclei (%) [3, 7]: 49% and 69% | Population Hoechst High Intensity Objects (%) [3, 7]: 0% | Population Membrane Permeable-Phenotype (%) [3, 7]: 0% and 8% | Population Mitochondria Different-Phenotype (%) [3, 7]: 7% and 9% | Population Mitotic Cells (%) [3, 7]: 35% and 25% | Population Normal (%) [3, 7]: 100% | Population Pyknosed Nuclei (%) [3, 7]: 26% and 23% | Population Tubulin-Different-Phenotype (%) [3, 7]: 76% and 49% | Population Apoptotic (%) [3, 8]: 65% and 69% | Population Fragmented Nuclei (%) [3, 8]: 2% and 7% | Population Healthy Nuclei (%) [3, 8]: 87% and 72% | Population Hoechst High Intensity Objects (%) [3, 8]: 0% | Population Membrane Permeable-Phenotype (%) [3, 8]: 1% and 0% | Population Mitochondria Different-Phenotype (%) [3, 8]: 0% | Population Mitotic Cells (%) [3, 8]: 34% and 30% | Population Normal (%) [3, 8]: 99% and 100% | Population Pyknosed Nuclei (%) [3, 8]: 10% and 19% | Population Tubulin-Different-Phenotype (%) [3, 8]: 81% and 43% | Population Apoptotic (%) [3, 9]: 76% and 81% | Population Healthy Nuclei (%) [3, 9]: 55% and 62% | Population Hoechst High Intensity Objects (%) [3, 9]: 0% | Population Membrane Permeable-Phenotype (%) [3, 9]: 7% and 8% | Population Mitochondria Different-Phenotype (%) [3, 9]: 10% and 12% | Population Mitotic Cells (%) [3, 9]: 23% and 18% | Population Normal (%) [3, 9]: 100% | Population Pyknosed Nuclei (%) [3, 9]: 25% and 30% | Population Tubulin-Different-Phenotype (%) [3, 9]: 63% and 50%
